The results in this text go back to paper PMC3516907 (ChemMedChem, 2010).

In one assay the test system is ER in MCF7 cells. The assay can be described thus: ER degradation in MCF7 cells by immunofluorescence. The assay is classed as cell-based, human. Summed up:
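MCF7 cells were grown on ethanol/UV-sterilised coverslips for 24 h, then switched to phenol-red-free RPMI with 5% charcoal/dextran-treated FBS. Compounds were diluted in this medium from a DMSO vehicle and applied for 48 h. Cells were fixed in 4% PFA, permeabilised with 0.2% Triton X-100, and blocked in 10% goat serum/0.1% BSA in PBST. Staining used anti-ER with an Alexa Fluor 488 secondary and DAPI mounting, imaged by inverted fluorescence microscopy.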

Assay [1] concerns endogenous ER in MCF7 breast cancer cells. The assay can be described thus: ER degradation in MCF7 cells by western blotting. The assay is classed as cell-based, human. Particulars: with/without proteasome inhibitor epoxomicin (Fig 3B). The procedure, abridged:
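MCF7 cells at 70% confluence, held at least 24 h in RPMI with 5% charcoal-dextran FBS, were treated 48 h (DMSO vehicle). Lysis was 1 h on ice in Tris/NaCl/NP40/Triton X-100 buffer with protease inhibitors, with Bradford protein assay. Equal protein ran on 10% SDS-PAGE and was blotted to PVDF. Anti-ER was applied overnight at 4°C, secondary 1 h at room temperature. Detection was ECL/film, reprobed for β-actin loading.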

In the case of `C[C@]12CC[C@@H]3c4ccc(O)cc4CC[C@H]3[C@@H]1CC[C@@H]2O` [E2, 17β-estradiol], in the assay on ER in MCF7 cells (48h, 25 μM PROTACs or 10 nM E2 plus epoxomicin (Fig 3A bottom row)), the “ER signal by immunofluorescence on co-treatment with epoxomicin” value is on record as “blocked by co-treatment with epoxomicin”. Moreover, the “proteasome dependence of ER degradation (western blot)” value in assay [1] is “confirmed via western blotting”.
Regarding -Leu-Ala-Pro^OHTyr-Ile-Bzl [PROTAC 24], in the assay on ER in MCF7 cells (48h treatment, 25 μM PROTACs, 10 nM E2 (Fig 3A top row)), the “ER signal (green, FITC) by immunofluorescence vs DMSO control” value is recorded as “attenuation of ER signal (green) was observed”. Further, in assay [1], the “proteasome dependence of ER degradation (western blot)” value is listed as “confirmed via western blotting”.
